Screening results (PubChem BioAssay)
PAFAH2 FP inh: PAFAH2 (human) inhibition | Q99487 | recombinant PAFAH2, FP-rhodamine activity probe, fluorescence polarization | inhibition, % at 3.39 µM | hit rate 0.99% among 340,000;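 active means inhibition above the mean over all tested compounds plus 3 SD, cut at about 30% in these data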;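 further: inhibitors block probe labeling of enzyme so polarization drops; 0% = enzyme with DMSO and 100% = wells lacking PAFAH2 protein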
PAFAH1B2 FP inh: inhibitors of human PAFAH1B2. P68402. recombinant PAFAH1B2, FP-rhodamine activity probe, fluorescence polarization. inhibition, % at 3.39 µM. hit rate 1.2% among 340,000. AID 492953;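 active means inhibition above the mean of all tested compounds plus 3 SD, cut at about 24% in these data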;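 further: 0% = enzyme with DMSO and 100% = wells lacking PAFAH1B2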
IMP-1 inh-1: inhibitors of Pseudomonas aeruginosa IMP-1 metallo-beta-lactamase; inhibition, % at 5.6 µM; purified IMP-1, nitrocefin hydrolysis, epi-absorbance fluorescence; hit rate 0.45% among 290,000;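 active means inhibition above the mean plus 3 SD of all compounds in the same screening run, cut at about 4.5% in these data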;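 further: 0% = IMP-1 with DMSO and 100% = DMSO wells lacking enzyme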
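System: Purified recombinant IMP-1 metallo-beta-lactamase enzyme | Measured by: Fluorescence quenching readout, ex 480/em 530 nm | Replication: Singlicate | Incubation: 15 min preincubation plus 25 min reaction at 25 °C | Evaluation: Percent inhibition from optical density relative to buffer-blank wells | Benchmarks: DMSO with and without IMP-1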
pPAFAH inh: pPAFAH (human) enzyme inhibition; recombinant pPAFAH, FP-rhodamine probe fluorescence polarization; inhibition, % at 3.39 µM; hit rate 1.5% among 330,000; AID 463082;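 active means inhibition above the mean inhibition across the screen plus 3 SD, cut at about 25% in these data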;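 further: inhibitors block binding of the rhodamine activity-based probe so polarization drops; 0% = enzyme with DMSO and 100% = wells lacking pPAFAH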
Target sequence (Q13093 whole entry, looked up): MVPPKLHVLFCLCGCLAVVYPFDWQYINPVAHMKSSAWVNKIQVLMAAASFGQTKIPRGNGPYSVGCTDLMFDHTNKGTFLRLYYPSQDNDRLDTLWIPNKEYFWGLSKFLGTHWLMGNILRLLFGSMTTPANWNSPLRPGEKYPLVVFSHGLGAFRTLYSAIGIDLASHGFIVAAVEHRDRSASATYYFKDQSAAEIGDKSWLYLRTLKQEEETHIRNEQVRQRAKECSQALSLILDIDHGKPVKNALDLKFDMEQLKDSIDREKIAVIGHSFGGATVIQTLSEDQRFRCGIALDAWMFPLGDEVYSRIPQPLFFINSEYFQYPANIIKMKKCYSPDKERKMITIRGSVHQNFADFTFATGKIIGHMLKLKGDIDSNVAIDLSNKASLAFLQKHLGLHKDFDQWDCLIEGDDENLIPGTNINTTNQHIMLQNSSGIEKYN
VIM-2 inhibitor: blocks Pseudomonas aeruginosa VIM-2 metallo-beta-lactamase | purified VIM-2, nitrocefin hydrolysis, epi-absorbance fluorescence | inhibition, % at 5.6 µM | hit rate 0.89% among 290,000;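 active means inhibition above the mean of all tested compounds plus 3 SD, cutoff set per screening run, cut at about 7.5% in these data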;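 further: red hydrolysis product quenches plate fluorescence so inhibitors raise well fluorescence; 0% = enzyme with DMSO and 100% = DMSO without enzyme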
PAFAH1B3 FP inh: inhibitors of human PAFAH1B3; AID 492972; hit rate 0.28% among 340,000; Q15102; inhibition, % at 3.39 µM; recombinant PAFAH1B3, FP-rhodamine probe, fluorescence polarization;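 active means inhibition above the screen-wide average of all tested compounds plus 3 SD, cut at about 25% in these data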;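 further: 0% = enzyme with DMSO only and 100% = wells lacking PAFAH1B3 protein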
IMP-1 inh-2: blocks IMP-1 metallo-beta-lactamase in VIM-2 selectivity screen | AID 1856 | purified IMP-1, nitrocefin hydrolysis, epi-absorbance fluorescence | 1,300 tested, under 10 active | inhibition, % at 5.6 µM | shares compounds with VIM-2 inhibitor; call rule not given here;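 further: 0% = enzyme with vehicle and 100% = vehicle without enzyme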
VIM-2 FRET ctr: counter-screen for VIM-2 inhibitors: epi-absorbance artifacts via FRET. hit rate 23% among 1,300. purified VIM-2, CCF2 FRET substrate hydrolysis. inhibition, % at 5.6 µM. shares compounds with VIM-2 inhibitor;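 active means inhibition above the mean of all tested compounds plus 3 SD, cut at about 19% in these data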;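 further: 0% = VIM-2 plus DMSO and 100% = no enzyme wells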
TEM-1 inh: blocks E. coli TEM-1 beta-lactamase in VIM-2 selectivity screen; hit rate 3% among 1,300; shares compounds with VIM-2 inhibitor; Purified TEM-1, nitrocefin hydrolysis, epi-absorbance fluorescence; inhibition, % at 5.6 µM;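 active means inhibition above that campaign's mean inhibition plus 3 SD, cut at about 0.46% in these data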;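 further: 0% = TEM-1 with DMSO and 100% = TEM-1 with 100 µM potassium clavulanate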
Target sequence (P62593 whole entry, looked up): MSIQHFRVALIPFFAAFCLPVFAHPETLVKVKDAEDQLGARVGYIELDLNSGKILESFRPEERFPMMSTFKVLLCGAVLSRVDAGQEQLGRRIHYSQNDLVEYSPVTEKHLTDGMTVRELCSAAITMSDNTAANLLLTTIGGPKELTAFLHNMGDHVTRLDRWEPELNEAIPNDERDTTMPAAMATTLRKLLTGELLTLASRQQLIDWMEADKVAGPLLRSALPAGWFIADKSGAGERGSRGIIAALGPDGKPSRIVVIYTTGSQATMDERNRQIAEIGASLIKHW
VIM-2 confirm 2: confirmation of P. aeruginosa VIM-2 metallo-beta-lactamase inhibitors | inhibition, % at 5.6 µM | purified VIM-2, nitrocefin hydrolysis, epi-absorbance | shares compounds with VIM-2 inhibitor | hit rate 96% among 1,300;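 active means inhibition of the VIM-2 beta-lactamase enzyme above about 11% from the earlier first-round screen, limit read from the data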;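 further: 0% = VIM-2 with DMSO and 100% = buffer wells without enzyme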
* = called active by the depositor; x = not tested or not shown. Rows were chosen to be rich in hits. Some 3.6% of all compounds tested hit in one or more screens of this group.

SMILES	PAFAH2 FP inh	PAFAH1B2 FP inh	IMP-1 inh-1	pPAFAH inh	VIM-2 inhibitor	PAFAH1B3 FP inh	IMP-1 inh-2	VIM-2 FRET ctr	TEM-1 inh	VIM-2 confirm 2
Cc1ccc(S(=O)(=O)N2CCN3CCCC3C2)cc1 (configuration not stated)	-2.2	4.3	-5.2	0.2	0.2	11.9	x	x	x	x
Cc1cc(C)c2c(c1)c1nnc(SCCN3CCCCC3)nc1n2C	5.5	-2.2	0.6	x	23.0*	0.0	-3.0	1.4	-5.6	33.1*
CCN(CC(=O)NCc1ccc(Cl)cc1)C(=O)c1ccc(C#N)cc1	-5.0	3.6	-2.4	2.3	-3.0	1.0	x	x	x	x
COc1ccc(S(=O)(=O)N2CCC(C(=O)NCc3ccncc3)CC2)cc1OC	8.5	4.0	0.5	-1.3	-1.7	-2.8	x	x	x	x
CCn1c2ccccc2c2nnc(SCCN3CCCCC3)nc21	1.0	2.7	-4.3	3.5	19.1*	4.3	-1.0	2.3	-0.8	21.5*
Cn1c2ccccc2c(=O)c2cc(C#Cc3ccccn3)ccc21	1.3	-1.7	-3.0	3.6	13.8*	6.4	-2.2	-8.2	-5.2	16.6*
O=C1c2ccccc2-c2onc3c(N4CCN(CCO)CC4)cc(N4CCN(C(=O)c5ccco5)CC4)c1c23	-108.9	-57.9	1.0	29.1*	14.3*	-77.8	-2.2	-10.2	-10.8	18.4*
Cn1c2ccccc2c(=O)c2cc(C#Cc3ccsc3)ccc21	-4.5	5.7	-2.2	-2.4	-0.8	6.0	x	x	x	x
O=C1c2cccc3cccc(c23)C(=O)N1CC1CCN(CC(O)COCc2ccc3c(c2)OCO3)CC1 (configuration not stated)	1.5	2.3	-0.7	5.9	15.9*	-2.4	-3.2	-5.3	-6.1	24.3*
O=C(COC(=O)CNC(=O)C1CCCCC1)Nc1ccc(F)c([N+](=O)[O-])c1	3.2	3.5	x	3.4	x	0.7	x	x	x	x
O=C(CCCCCCCC(=O)N1CCCCCC1)N1CCCCCC1	1.3	9.5	x	x	x	-0.9	x	x	x	x
CC1CCCCN1C(=O)COC(=O)c1cc([N+](=O)[O-])ccc1N (configuration not stated)	1.2	5.3	x	-2.4	x	5.0	x	x	x	x
CCCCN(C(=O)c1cc2c(s1)CCCCC2)c1c(N)n(CC(C)C)c(=O)[nH]c1=O	2.5	2.7	x	x	x	1.3	x	x	x	x
CCCC(C)NC(=O)COC(=O)c1cc(Br)c(Br)s1 (configuration not stated)	24.2	-1.5	-1.3	8.3	-1.4	7.3	x	x	x	x
CCc1nn(CC(=O)N2CCN(CC)CC2)c(=O)c2cc3sccc3n12	3.6	3.2	0.6	1.9	41.2*	2.6	-3.2	2.7	-8.2	49.8*
CN(CC(=O)Nc1cccc(F)c1)C(=O)c1cc([N+](=O)[O-])ccc1N1CCCCC1	4.8	0.6	x	3.9	x	6.7	x	x	x	x
Cc1n[nH]c(C)c1N1C(=O)c2cccc3cc(Br)cc(c23)C1=O	0.9	2.4	-2.2	1.0	14.9*	7.8	-2.2	-4.8	-5.1	25.8*
Cc1c(C)c2ccc(OC(C)C(=O)NCCCn3ccnc3)c(C)c2oc1=O (configuration not stated)	4.9	5.6	0.0	9.6	44.6*	7.5	-2.4	-4.2	-10.9	53.7*
Cc1ccccc1N1CCN(CCC(=O)Nc2ccc(F)cc2)CC1	0.3	3.5	-1.3	3.1	-2.9	3.4	x	x	x	x
Cc1nn2c(-c3ccco3)nnc2c2ccccc12	8.8	5.0	0.4	1.8	13.1*	13.8	-2.4	-2.3	-4.4	26.5*
CCCCn1c(-c2cccnc2)n[nH]c1=S	-1.6	1.9	-4.9	1.0	20.4*	5.9	-2.7	32.5*	-6.8	21.7*
COc1cc(CNCCNCC(C)O)ccc1OCc1ccc(Cl)nc1 (configuration not stated)	10.2	-1.5	-2.9	-2.2	38.5*	5.1	-3.5	-2.5	-4.4	32.1*
Cc1nn2c(NCCCN(C)C)c3c(nc2c1-c1ccccc1)CCCC3	3.2	7.2	-0.6	-1.1	44.7*	5.7	-2.1	0.4	-6.3	53.1*
Cc1cccc(N2C(=O)c3cccc4cccc(c34)C2=O)c1	1.6	-0.4	-2.7	2.4	-3.0	5.8	x	x	x	x
Cc1ccc2nc(C)c(CN3CCN(c4ccc([N+](=O)[O-])cc4Cl)CC3)n2c1	3.7	2.4	-0.6	5.3	0.5	8.6	x	x	x	x
SMILES	PAFAH2 FP inh	PAFAH1B2 FP inh	IMP-1 inh-1	pPAFAH inh	VIM-2 inhibitor	PAFAH1B3 FP inh	IMP-1 inh-2	VIM-2 FRET ctr	TEM-1 inh	VIM-2 confirm 2
CCNc1nc(C)nc2c1oc1ccccc12	1.4	-0.2	-1.5	-0.9	4.0	0.4	x	x	x	x
COc1c(/C=C2\SC(=Nc3ccccc3Cl)NC2=O)cccc1[N+](=O)[O-]	20.4	6.3	-2.5	16.8	-1.2	10.3	x	x	x	x
O=[N+]([O-])c1ccccc1/C=C/C=N/n1c(-c2ccccc2F)n[nH]c1=S	14.1	6.6	-1.8	8.3	13.5*	4.3	-1.4	33.7*	-4.5	21.2*
CC(C)c1ccc(NC(=O)CN2C(=O)NC3(CCCCCCC3)C2=O)cc1	2.9	6.4	x	7.1	x	10.3	x	x	x	x
Cc1c(C(c2ccccc2O)c2c(C)n(C)n(-c3ccccc3)c2=O)c(=O)n(-c2ccccc2)n1C	-4.7	3.7	0.2	6.3	2.0	12.3	x	x	x	x
CSc1nc2sc3c(c2c(=S)[nH]1)CC(C)(C)OC3	4.7	3.2	-2.2	x	14.7*	9.0	-3.1	20.8*	-6.8	19.4*
CN1CCN(C(=O)CCc2nc3ccccc3c(=O)[nH]2)CC1	10.6	3.6	-1.4	1.4	21.3*	6.1	-3.4	0.1	-5.7	42.0*
CCCN1CCN(C(=O)Cn2nc(C)n3c(cc4sccc43)c2=O)CC1	4.9	5.4	-2.3	7.2	18.3*	0.7	-3.0	1.3	-6.0	23.2*
Cc1nc(NCCCn2ccnc2)c2oc3ccccc3c2n1	-7.1	3.8	1.3	1.0	75.8*	8.8	-2.5	-8.4	-5.6	83.0*
CCC1(c2ccccc2)NC(=O)N(CC(=O)NC2CCCCCC2)C1=O (configuration not stated)	4.5	7.7	x	3.1	x	3.4	x	x	x	x
CN(CCCNC(=O)c1cccn2c(=O)c3ccccc3nc12)Cc1ccccc1	-0.4	-1.2	-1.8	-3.4	22.0*	1.7	-3.0	-2.7	-7.3	44.8*
CCN(C[C@H]1N[C@@](Cc2ccccc2)(C(=O)OC)[C@H]2C(=O)N(Cc3ccccc3)C(=O)[C@@H]12)C(=O)Nc1ccc(Cl)cc1	-11.0	8.6	x	0.1	x	0.5	x	x	x	x
O=C(NNC(=O)c1cccs1)c1ccc(Cl)nc1	2.3	-2.0	x	2.1	x	-5.9	x	x	x	x
Cc1nn2c(NCCCN(C)C)c3c(nc2c1-c1ccccc1)CCC3	-1.6	1.7	-2.9	-1.9	13.7*	-1.7	-2.5	-5.4	-7.0	36.9*
